Calls of active or inactive are those of the source. No cut-off for these calls is given here.
How the values were obtained:
[1] = test system: MCF7; experiment: Cytotoxicity against human MCF7 cells after 72 hrs by sulforhodamine B assay; assay type: functional, cell-based; details: for IC50: MCF7, 72 h
Procedure, shortened: (§1)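 Antiproliferative test on MCF-7 human breast adenocarcinoma and A-549 human lung carcinoma cells. SN38 (7-ethyl-10-hydroxycamptothecin) served as positive control. IC50 is the concentration giving 50% inhibition of cell growth, calculated by a literature procedure.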

[2] = test system: A549; experiment: Cytotoxicity against human A549 cells after 72 hrs by sulforhodamine B assay; assay type: functional, cell-based; details: for IC50: A549, 72 h; procedure, shortened: as §1

Compound | IC50 [1] | IC50 [2] | Activity [1] | Activity [2]
CC[C@H]1CN2CCc3cc(OC)c(OC)cc3[C@@H]2C[C@@H]1C[C@H]1NCCc2c1[nH]c1ccccc21 | 2 nM | 90 nM | – | –
C/C=C1/CN2CC[C@@H]1/C(=C\[C@@H]1C[C@@H]3/C(=C\C)CN(C)[C@H](Cc4c1[nH]c1ccccc41)[C@@H]3C(=O)OC)c1[nH]c3ccccc3c1C2 | 1300 nM | 4000 nM | – | –
CCC1C[C@@H]2C[C@@]3(C(=O)OC)C4=Nc5ccccc5[C@@]4(O)CCN([C@@H]13)[C@H]2CC(C)=O (stereo partly specified) | – | – | inactive | inactive
CC[C@H]1[C@@H]2CCN3CC[C@@]4(C(=C2C(=O)OC)Nc2ccccc24)[C@@H]13 | – | – | inactive | inactive
CCc1c2c(nc3ccc(O)cc13)-c1cc3c(c(=O)n1C2)COC(=O)[C@]3(O)CC [7-ETHYL-10-HYDROXYCAMPTOTHECIN] | < 0.1 nM | 200 nM | – | –
C/C=C1/CN2CC[C@@H]1/C(=C\[C@@H]1C[C@@H]3[C@H](CC)CN(C)[C@H](Cc4c1[nH]c1ccccc41)[C@@H]3C(=O)OC)c1[nH]c3ccccc3c1C2 | 800 nM | 8100 nM | – | –
C/C=C1/C[N+]2(C)[C@@H]3Cc4c([nH]c5ccccc45)[C@]2(c2ccc4c5c([nH]c4c2)[C@@H]2C[C@H]4C[C@H](CC)[C@@H]2N(CC5)C4)C[C@H]1[C@H]3C(=O)OC | 1300 nM | 3200 nM | – | –
C=C1c2[nH]c3ccccc3c2CN2CC[C@H]1/C(=C\C)C2 | – | – | inactive | inactive
CC[C@@H]1CN(C)[C@@H]2Cc3c([nH]c4ccccc34)[C@H](c3ccc4c(c3)N=C3[C@@H]5C[C@H]6C[C@H](CC)[C@@H]5N(CC[C@@]34O)C6)C[C@H]1[C@H]2C(=O)OC | 1300 nM | > 10000 nM | – | –
C/C=C1/CN2CC[C@@H]1[C@@]1(C[C@H]3C[C@@H]4/C(=C\Cc5c3n1c1ccccc51)C(=O)N(C)C[C@@H]4CC)c1[nH]c3ccccc3c1C2 | > 10000 nM | 7500 nM | – | –
C/C=C1/C[N+]2(C)[C@@H]3Cc4c([nH]c5ccccc45)[C@]2(c2ccc4c5c([nH]c4c2)[C@]2(C(=O)OC)C[C@H]4C[C@H](CC)[C@@H]2N(CC5)C4)C[C@H]1[C@H]3C(=O)OC | 7300 nM | 1200 nM | – | –
CC[C@@H]1CN(C)[C@@H]2Cc3c([nH]c4ccccc34)[C@H](c3ccc4c5c([nH]c4c3)[C@]3(C(=O)OC)C[C@H]4C[C@H](CC)[C@@H]3N(CC5)C4)C[C@H]1[C@H]2C(=O)OC | 5400 nM | > 10000 nM | – | –
CC[C@@H]1CN(C)[C@@H]2Cc3c([nH]c4ccccc34)[C@H](c3ccc4c5c([nH]c4c3)[C@]3(C(=O)OC)C[C@H]4C[C@H](CC)[C@@H]3N(CC5)[C@H]4CC(C)=O)C[C@H]1[C@H]2C(=O)OC | 1300 nM | 1200 nM | – | –

— ChEMBL document CHEMBL4196181, “Flabellipparicine, a Flabelliformide-Apparicine-Type Bisindole Alkaloid from Tabernaemontana divaricata” (J Nat Prod, 2018)
